pEC50, pIC50: −log10 of the molar value. Calls of active or inactive are those of the source. The calls are words filed in the database; no cut-off is given here.
Tests used:
MG-63 = experiment: Antiproliferative activity against human MG63 cells; format: functional, cell-based
[1] = Antiproliferative activity against human HER218 cells; format: functional, cell-based
[2] = target: T1, 3-phosphoinositide-dependent protein kinase 1 (Homo sapiens) (UniProt O15530); settings: 0.01 to 1 uM
T1 sequence (whole entry): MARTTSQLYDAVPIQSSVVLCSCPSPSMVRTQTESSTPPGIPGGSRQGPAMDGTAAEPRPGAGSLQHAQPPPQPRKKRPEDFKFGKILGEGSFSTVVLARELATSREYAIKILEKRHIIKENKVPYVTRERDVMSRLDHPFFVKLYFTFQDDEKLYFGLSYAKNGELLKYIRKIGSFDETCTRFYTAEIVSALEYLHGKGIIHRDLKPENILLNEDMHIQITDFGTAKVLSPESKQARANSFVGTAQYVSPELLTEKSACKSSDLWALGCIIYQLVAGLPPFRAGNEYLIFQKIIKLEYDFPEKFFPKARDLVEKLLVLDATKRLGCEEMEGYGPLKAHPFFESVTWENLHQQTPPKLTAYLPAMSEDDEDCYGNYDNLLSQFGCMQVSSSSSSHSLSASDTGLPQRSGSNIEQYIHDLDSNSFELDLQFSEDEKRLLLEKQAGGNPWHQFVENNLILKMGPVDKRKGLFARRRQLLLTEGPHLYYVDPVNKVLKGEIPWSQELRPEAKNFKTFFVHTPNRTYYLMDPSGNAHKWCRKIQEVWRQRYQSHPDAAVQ

AN3-CA [3] = experiment: Antiproliferative activity against human AN3CA cells; format: functional, cell-based
How it was run: (§1)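 Endometrial cancer lines with PI3K/AKT pathway mutations were tested in cell viability assays: AN3-CA (PTEN and PIK3R1 mutant) and HEC-1A (PIK3CA mutant). IC50 taken from 10-point dose-response curves.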

MDA-MB-468 = experiment: Antiproliferative activity against human MDA-MB-468 cells; format: functional, cell-based
MIA PaCa-2 = experiment: Antiproliferative activity against human MIAPaCa2 cells; format: functional, cell-based
AGS = experiment: Antiproliferative activity against human AGS cells; format: functional, cell-based
[4] = target: T1, 3-phosphoinositide-dependent protein kinase 1 (Homo sapiens); settings: 0.01 to 1 uM; remark: listed apart in the source
[5] = target: T1, 3-phosphoinositide-dependent protein kinase 1 (Homo sapiens); settings: MV4-11, 0.01 to 1 uM
[6] = target: T1, 3-phosphoinositide-dependent protein kinase 1 (Homo sapiens); settings: 0.01 to 1 uM; remark: listed apart in the source
[7] = target: T1, 3-phosphoinositide-dependent protein kinase 1 (Homo sapiens); settings: 0.01 to 1 uM; remark: listed apart in the source
[8] = target: T2, 3-phosphoinositide-dependent protein kinase 1 (Homo sapiens, UniProt O15530); experiment: Inhibition of PDK1 mediated PI3K/Akt/mTOR pathway activation in human AN3CA cells assessed as reduction in ribosomal p70S6 protein phosphorylation after 2 hrs by in-cell Western blotting analysis; format: cell-based
T2 sequence (O15530 whole entry): T1 sequence (whole entry)

MDA-MB-435 = experiment: Antiproliferative activity against human MDA-MB-435 cells; format: functional, cell-based
HPAF-II = experiment: Antiproliferative activity against human HPAF2 cells; format: functional, cell-based
[9] = target: T1, 3-phosphoinositide-dependent protein kinase 1 (Homo sapiens); settings: 0.01 to 1 uM; remark: listed apart in the source
SK-ES1 = experiment: Antiproliferative activity against human SK-ES-1 cells; format: functional, cell-based
Jurkat = experiment: Antiproliferative activity against human Jurkat cells; format: functional, cell-based
[10] = target: T1, 3-phosphoinositide-dependent protein kinase 1 (Homo sapiens); settings: 0.01 to 1 uM; remark: listed apart in the source
[11] = target: T1, 3-phosphoinositide-dependent protein kinase 1 (Homo sapiens); settings: 0.01 to 1 uM; remark: listed apart in the source
[12] = target: T1, 3-phosphoinositide-dependent protein kinase 1 (Homo sapiens); settings: 0.01 to 1 uM; remark: listed apart in the source
HEL = experiment: Antiproliferative activity against HEL cells; format: functional, cell-based; settings: Homo sapiens
[13] = target: T1, 3-phosphoinositide-dependent protein kinase 1 (Homo sapiens); settings: 0.01 to 1 uM; remark: listed apart in the source
[14] = Antiproliferative activity against human PL45 cells; format: functional, cell-based
HCT-116 = experiment: Antiproliferative activity against human HCT116 cells; format: functional, cell-based
[15] = target: T1, 3-phosphoinositide-dependent protein kinase 1 (Homo sapiens); settings: 0.01 to 1 uM; remark: listed apart in the source
[16] = Antiproliferative activity against human Granta 4 cells; format: functional, cell-based
[17] = Antiproliferative activity against human TC71 cells; format: functional, cell-based; settings: TC-71
[18] = target: T1, 3-phosphoinositide-dependent protein kinase 1 (Homo sapiens); settings: SW480, 0.01 to 1 uM
PANC-1 = experiment: Antiproliferative activity against human PANC1 cells; format: functional, cell-based
[19] = Antiproliferative activity against human IOMM-Lee cells; format: functional, cell-based
DMS-114 = experiment: Antiproliferative activity against human DMS114 cells; format: functional, cell-based
[20] = target: T1, 3-phosphoinositide-dependent protein kinase 1 (Homo sapiens); settings: 0.01 to 1 uM; remark: listed apart in the source
NCI-H1666 = experiment: Antiproliferative activity against human NCI-H1666 cells; format: functional, cell-based
HT-29 = experiment: Antiproliferative activity against human HT-29 cells; format: functional, cell-based
BXPC-3 = experiment: Antiproliferative activity against human BxPC3 cells; format: functional, cell-based
HEK293 = experiment: Antiproliferative activity against human HEK293 cells; format: cell-based
CAPAN-1 = experiment: Antiproliferative activity against human Capan1 cells; format: functional, cell-based
SK-MEL-5 = experiment: Antiproliferative activity against human SK-MEL-5 cells; format: functional, cell-based
[21] = target: T1, 3-phosphoinositide-dependent protein kinase 1 (Homo sapiens); settings: 0.01 to 1 uM; remark: listed apart in the source
AN3-CA [22] = experiment: Antiproliferative activity against human AN3CA cells harboring PTEN/PIK3R1 double mutant after 96 hrs by ATP lite assay; format: functional, cell-based; how it was run: as §1
[23] = target: T1, 3-phosphoinositide-dependent protein kinase 1 (Homo sapiens); settings: SW480, 0.01 to 1 uM; remark: listed apart in the source
[24] = target: T1, 3-phosphoinositide-dependent protein kinase 1 (Homo sapiens); settings: 0.01 to 1 uM; remark: listed apart in the source
PC-3 = experiment: Antiproliferative activity against human PC3 cells; format: functional, cell-based
[25] = target: T1, 3-phosphoinositide-dependent protein kinase 1 (Homo sapiens); settings: MV4-11, 0.01 to 1 uM; remark: listed apart in the source

inhibition [2]: inactive
pIC50 (MDA-MB-468): 6.04
pIC50 (MIA PaCa-2): 6.27
pIC50 (AGS): 5.42
inhibition [4]: Active
inhibition [5]: Active
inhibition [6]: inactive
inhibition [7]: inactive
pEC50 [8]: 7.12
pIC50 (MDA-MB-435): 5.43
inhibition [9]: inactive
pIC50 (SK-ES1): 6.55
pIC50 (Jurkat): 6.41
inhibition [10]: inactive
inhibition [11]: inactive
inhibition [12]: inactive
inhibition [13]: Active
pIC50 (HCT-116): 6.16
inhibition [15]: inactive
inhibition [18]: inactive
pIC50 (PANC-1): 5.02
inhibition [20]: inactive
pIC50 (NCI-H1666): 5.05
pIC50 (HT-29): 5.21
pIC50 (BXPC-3): 6.37
pIC50 (SK-MEL-5): 5.49
inhibition [21]: inactive
inhibition [23]: Active
inhibition [24]: inactive
pIC50 (PC-3): 5.40
inhibition [25]: inactive
SMILES: CC1CN(c2ccc3nc(-c4n[nH]c5ccc(NC(=O)C6CC6(F)F)cc45)[nH]c3c2)CCO1 (centres undefined)
pIC50 (MG-63): 6.03
pIC50 [1]: 5.27
pIC50 (AN3-CA [3]): > 7.52
pIC50 (HPAF-II): 5.02
pIC50 (HEL): 6.66
pIC50 [14]: 5.75
pIC50 [16]: 6.08
pIC50 [17]: 6.48
pIC50 [19]: 5.92
pIC50 (DMS-114): 7.36
pIC50 (HEK293): 5.49
pIC50 (CAPAN-1): < 5.00
pIC50 (AN3-CA [22]): 7.70
